Screens: PubChem BioAssay, several laboratories
TCR-CD3 inh: inhibitors of human TCR-CD3 interaction; TAMRA-labeled TCR probe fluorescence, biochemical; inhibition, % at 9.4 µM; 360,000 tested, 0.37% active; AID 651800; in the data active means inhibition above about 19%;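 further: recombinant mutant TCR 2C K166C tagged with TAMRA read by polarization; 0% = receptor in buffer alone and 100% = receptor with positive control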
PRMT1 inh: inhibitors of human PRMT1; Q99873; recombinant PRMT1, activity-based probe fluorescence polarization; inhibition, % at 2.79 µM; 370,000 tested, 1.3% active; AID 652257;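 active means inhibition above about 21% made by adding two undisclosed values, limit read from the data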
Target sequence (Q99873 whole entry, looked up): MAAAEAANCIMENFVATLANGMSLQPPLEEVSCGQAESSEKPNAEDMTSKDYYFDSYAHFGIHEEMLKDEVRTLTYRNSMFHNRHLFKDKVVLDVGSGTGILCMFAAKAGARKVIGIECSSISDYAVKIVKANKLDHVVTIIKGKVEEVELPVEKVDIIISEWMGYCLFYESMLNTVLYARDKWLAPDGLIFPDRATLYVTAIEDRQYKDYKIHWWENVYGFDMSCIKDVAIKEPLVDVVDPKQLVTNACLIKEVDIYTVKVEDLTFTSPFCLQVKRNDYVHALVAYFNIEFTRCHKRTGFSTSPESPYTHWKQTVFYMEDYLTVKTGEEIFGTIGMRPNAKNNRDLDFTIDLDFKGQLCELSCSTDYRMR
ATG4B inh: inhibitors of human ATG4B cysteine protease; ATG4B cleavage of LC3-PLA2, NBD-HPC fluorescence, 1 h; 340,000 tested, 0.51% active; inhibition, % at 8.33 µM; Q9Y4P1; in the data active means inhibition above about 40%
ABHD4 inh: inhibits mouse alpha/beta hydrolase domain 4. 370,000 tested, 0.54% active. purified mABHD4, FP-Rh probe fluorescence polarization. Q8VD66. inhibition, % at 8.92 µM;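 active means inhibition exceeding the mean over every tested compound plus 3 SD, cut at about 30% in these data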;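 further: 0% = plate median of compound wells and 100% = S159A mutant with DMSO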
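assay system = mABHD4 protein | compound dosing = single nominal dose of 8.92 µM, 0.89% DMSO final | read-out basis = percent inhibition of probe binding, normalized to plate controls | schedule = Enzyme–compound pre-incubation 45 min, then probe 60 min, both 25 °C | detection = fluorescence polarization, excitation 525 nm, emission 598 nm, BODIPY TMR filters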
HTRA1 inh: blocks human HTRA1 serine peptidase; recombinant HTRA1, FP-rhodamine activity-based probe, fluorescence polarization; Q92743; 340,000 tested, 0.5% active; inhibition, % at 5.96 µM; in the data active means inhibition above about 36%;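 further: 0% = enzyme with DMSO and 100% = wells lacking enzyme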
SIAE inh: human SIAE inhibition, primary screen; Q9HAT2; SIAE FP-Rh probe binding, fluorescence polarization; inhibition, % at 9.66 µM; 370,000 tested, 0.69% active;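 active means inhibition above a cutoff: mean of compounds within the control limits plus 3 SD of those, cut at about 17% in these data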;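 further: 0% = plate median of compound wells and 100% = probe without SIAE protein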
PRMT1 inh conf: PRMT1 (human) inhibition, FP confirmation | shares compounds with PRMT1 inh | recombinant His-PRMT1, activity-based probe fluorescence polarization | inhibition, % at 2.79 µM | 3,300 tested, 42% active | AID 687036;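 active means mean inhibition across replicates above the hit cutoff derived for the earlier primary screen, cut at about 22% in these data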
Active calls of the source: *; x = not tested or not shown. Hits are enriched below; roughly 2.9% of the tested compounds scored in any of these assays.

SMILES	TCR-CD3 inh	PRMT1 inh	ATG4B inh	ABHD4 inh	HTRA1 inh	SIAE inh	PRMT1 inh conf
Cc1cccc(C)c1-n1nnnc1C1c2ccccc2OCC(=O)N1Cc1ccc(F)cc1 (configuration not stated)	x	-4	x	-2	x	-2	x
COc1ccc(N2C(=O)CC(Sc3nnnn3-c3ccc(F)cc3)C2=O)cc1 (configuration not stated)	-1	51*	1	1	-6	2	64*
Cc1ccc(C)c(NC(=O)C2C3C=CC(O3)C2C(=O)O)c1 (configuration not stated)	-10	79*	-6	7	5	-2	38*
CC(C)CCNC(=O)[C@H]1COC(O)([C@H](Cc2ccccc2)NC(=O)[C@@H](NC(=O)OCc2ccccc2)C(C)C)CN1C (some centres not stated)	x	-1	x	3	x	-4	x
COc1ccc(CN2C(=O)CCCC2(C)c2nnnn2-c2ccc3c(c2)OCCO3)cc1 (configuration not stated)	x	-3	x	-1	x	-1	x
CC1(OC(=O)CCc2ccccc2)C(=O)C=C2C=C(c3ccc(C#N)cc3)N(Cc3ccco3)C=C2C1=O (configuration not stated)	5	28*	-6	22	14	5	10
O=S(=O)(Nc1ccccc1)c1ccc(F)cc1	2	0	-2	0	-7	-6	x
CC1Cc2cc(S(=O)(=O)NCc3ccccc3)ccc2N1C(=O)C1CC1 (configuration not stated)	-5	47*	-8	-11	4	-5	3
Cc1ccc(N=Nc2cc(C)ccc2O)c(C)c1	5	-1	2	-3	2	4	x
CC(C)N1CCc2c(sc(N)c2C#N)C1	6	3	0	-3	2	-2	x
COCCN=C1S/C(=C\c2cc(C)n(-c3ccc(F)cc3F)c2C)C(=O)N1C	x	18	x	-7	x	-30	x
N#CCN1CCC(c2cc(-c3ccco3)n[nH]2)CC1	3	57*	-4	2	x	-3	3
CC1=C(C(=O)Nc2ccccc2)C2(CCCCC2)C(C#N)=C(S)N1	3	26*	5	5	-14	-9	25*
COC(=O)c1ccc(N2CN=C(c3ccc(C)cc3)NC2=S)cc1	4	35*	-16	-1	-18	-12	-6
CCOC(=O)c1cccc(NC(=O)CN(C)S(=O)(=O)c2ccc(Cl)s2)c1	x	-1	x	-9	x	0	x
CCOC(=O)C1CCCN(C2CC(=O)N(c3cccc(C(F)(F)F)c3)C2=O)C1 (configuration not stated)	-2	26*	-7	5	0	1	25*
COc1ccccc1CNC(=O)NC1CCN(CC(=O)Nc2ccc3c(c2)OCCO3)CC1	x	-3	x	3	x	0	x
Cc1cc(-c2ccco2)n(CC(=O)NCCCc2ccccc2)n1	-1	47*	-4	-8	-9	-2	1
O=C(CSC1=NCCN1)C1COc2ccccc2O1 (configuration not stated)	12	34*	-3	0	-7	0	42*
CCN(CC)CCSc1nc(O)c(-c2ccccc2)c(=O)n1-c1ccccc1	-4	25*	-1	-4	1	3	16
COC(=O)c1c(NC(=O)CN2CCC3(O)CCCCC3C2c2ccc(OC)cc2OC)sc(C)c1C (configuration not stated)	-8	30*	-4	-6	-35	-9	13
CN(CCc1ccccn1)C(=O)Nc1ccc(Cl)cc1	0	1	-8	3	1	2	x
O=C1Nc2ccc(F)cc2C12Nc1ccccc1-c1nnc(SCc3ccccc3)nc1O2 (configuration not stated)	3	0	6	-6	-7	-1	x
COc1ccc(NC(=O)/C=C/C(=O)O)c([N+](=O)[O-])c1	7	43*	1	6	2	4	1
CN1CCN(C(=O)CCN2C(=O)/C(=C\c3ccccc3F)SC2=S)CC1	-45	28*	-1	-47	-6	-6	6
SMILES	TCR-CD3 inh	PRMT1 inh	ATG4B inh	ABHD4 inh	HTRA1 inh	SIAE inh	PRMT1 inh conf
CCOc1ccc(C(=O)NN2C(=O)C3C4C=CC(O4)C3C2=O)cc1 (configuration not stated)	-6	53*	9	6	3	-3	6
O=C(NNS(=O)(=O)c1ccccc1)C1CCN(S(=O)(=O)c2ccccc2)CC1	-3	1	-5	3	2	-1	x
COP(=O)(O)[C@@H](CC(C)C)NC(=O)OCc1ccccc1	x	2	x	0	x	4	x
CCOC(=O)[C@]12CCCC=C1N(Cc1ccc(OC)cc1)C(=O)[C@@H]2CC(=O)NCCc1ccccc1OC	x	-3	x	1	x	1	x
COC(=O)[C@]12C[C@H](CC(=O)N3CCN(C(=O)C4CC4)CC3)C(=O)N(Cc3ccco3)C1=C[C@H](C(C)C)O[C@@H]2C1CC1	x	3	x	2	x	1	x
COc1cccc(=O)c2c(C)n(CC(=O)c3ccccc3)c(C)c12	6	36*	-7	26	29	5	8
C[n+]1c(-c2ccccc2)sc([S-])c1-c1ccccc1	-10	51*	-1	-4	x	-2	20
CCOC(=O)[C@]12CCCCC/C=C\1N(Cc1ccc(OC)cc1)C(=O)[C@H]2CC(=O)N1CCC(c2ccccc2)CC1	x	-3	x	-8	x	-1	x
CCCCCCCCN1CN2Cc3cc(F)ccc3C2CS1(=O)=O (configuration not stated)	x	-1	x	-9	x	0	x
Cc1ccccc1N1C(=O)c2cccc3c(N(C)CCO)ccc(c23)C1=O	4	71*	-3	2	-2	3	63*
COc1ccccc1N1C(=O)c2cccc3c(N(C)CCO)ccc(c23)C1=O	11	66*	-6	0	0	-10	47*
COc1ccccc1N1CCN(C2CC(=O)N(c3cccc(Br)c3)C2=O)CC1 (configuration not stated)	8	13	3	-3	6	1	x
COc1ccc(S(=O)(=O)N2CCC(c3nc4ccccc4o3)CC2)c(OC)c1	x	-6	x	-5	x	2	x
COc1ccc2c(c1)CC/C(=C\c1ccc(C)o1)C2=O	-4	39*	4	15	-7	2	-6
O=Cc1s/c(=N\S(=O)(=O)c2ccccc2)n(CCCCl)c1Cl	4	43*	7	3	-18	-6	37*
